Test system: MS2 coat protein
Experiment: apparent Kd, MS2 coat protein; higher = weaker binding; RNA-MaP array; FMN 200 µM where present
Method in brief: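 Apparent Kd: the median of filtered binding-curve fits from single clusters. Designs were transcribed on Illumina sequencing-chip clusters by stalled E. coli RNA polymerase and titrated with SNAP-549-labelled MS2 coat protein from 0.7 or 1.5 nM, doubling to 3 µM, in 100 mM Tris-HCl pH 7.5, 80 mM KCl, 4 mM MgCl2, BSA, DTT, yeast tRNA and Tween-20. Each series ran without and then with constant ligand, and green signal was normalised to red-channel RNA signal and control-cluster median Fmax.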

[1] = designed as: OFF switch for flavin mononucleotide, no ligand
[2] = ligand present: flavin mononucleotide, designed as: OFF switch for flavin mononucleotide
[3] = designed as: ON switch for flavin mononucleotide, no ligand
[4] = ligand present: flavin mononucleotide, designed as: ON switch for flavin mononucleotide

Sequence	apparent Kd [1]	apparent Kd [2]	apparent Kd [3]	apparent Kd [4]
CUGUGUGACCGAGGAUAUAGACAUGAGGAUCACCCAUGUACGCCCAUCCAUGAAAGGUCCGUCGUCUAGAAGGCGGAGGCAAUG	11.2 nM	23.4 nM		
GAUAGGACAGAGAAGGACGUAGCUAGAGAUACUAGCAUAAGAACCUUUACAUGAGGAUCACCCAUGUAGGAUAUCUGUCCUAUC	5.88 nM	6.89 nM		
UAAACACCCUCAUGUGCCUGAGGACAUGAGGAUCACCCAUGUAAGGAUAUAGCCAUUAAAUCUAACUAGAAGGUACAGGACAUC	242 nM	169 nM		
GCUGCAAAGUAAGGAUAUGCCUAGGAAACCUAGGCAGAAGGUACAUGAGGAUCACCCAUGUUAACCCAAAGGGAAUAAAGCAGC	15.8 nM	25.3 nM		
GUAGCUAUCGGAGGAUAUUCAUACCGGAAAAGGACAUGAGGAUCACCCAUGUGGCGAAAGCCUUGGGAGAAGGCCGAUAGCUAC			94.2 nM	6.77 nM
ACUGUGCAUUAGAAGGGUGCGCGGCAAUCGCGCACAGGAUAUGAUGACAUGAGGAUCACCCAUGUCUGUGUCACCUGGGUGUCG	13.3 nM	83.8 nM		
CCCACACUUGUGAGGAUAUGGAUAGCUGCUGCUGAUUAGAAGGCACAUGAGGAUCACCCAUGUCACCCUCAUGG	278 nM	255 nM		
ACCUGGACCACAGGAUAUCCCAAUGUUUUACAGGGAGAAGGGUGAGAGUAUGACAUGAGGAUCACCCAUGUUGUCCAGGCGGAA			442 nM	191 nM
CAUACACAUGAGGAUCACCCAUGUGAGGAUAUGCGUACGUUGUCAGUAGGCGACGUGCGCAGAAGGCGCGUGUU	60.5 nM	47.7 nM		
AACAGUACAGGAUAUACAUGAGGAUCACCCAUGUGAGAAUUAAGUGGCAUACCACAAAGUAGAAGGGUACUGGA	29.7 nM	202 nM		
AAGCGCUGUCAAGGAUAUCCGAAAAGAGAAUAAGGAGAAGGUGACAUGAGGAUCACCCAUGUGCACUGGGUGGACGCGCGCUCC	549 nM	196 nM		
GCAUCACAUGAGGAUCACCCAUGUCUUCGGAGUCGAGGAUAUGGUCACUGUAAACAGUGGCCAGAAGGCGAGAUGC			48.1 nM	31.6 nM
AGGCCACAAGGAUAUACAUGAGGAUCACCCAUGUAGAAAGACGUGUGGUCAUGUUCGAGUAGAAGGUGUAGCGG	12.9 nM	12.7 nM		
AUCAGCUCGUCAGGAUAUACGUCACUGCGUCUGCAGUGUGGUAAGAUCACAUGAGGAUCACCCAUGUAGAAGGGACGAGCUGAU	14.1 nM	254 nM		
GGUGGCGUGAUAACGCUAGCUAUAACAUGAGGAUCACCCAUGUAGGAUAUCCCGCCGUGAGGGCGGGAGAAGGACAACCGAUGG	28.5 nM	30.8 nM		
UUGCCUCAGAACAUGAGGAUCACCCAUGUGCUGCGGGCAACGUAGGAUAUGAUGGUGUGACACCAUCAGAAGGAUGAUGGUACC			5.97 nM	5.81 nM
AUCUUGCGAGGAUAUACUUACUUUUUUUCAUUUGGUUGCGAACAUGAGGAUCACCCAUGUAGAAGGUGCAUAAC	27.6 nM	23.6 nM		
AAUUAUUUUUGAGGAUAUCGUGGUGAAACACCACGAGAAGGCGAGAUACACAUGAGGAUCACCCAUGUGAGCCUGAUGCUUAUG	16.1 nM	14.4 nM		
GUGAAGAAUUAAGGAUAUUGAAUACAUAUGUUUAACAUGAGGAUCACCCAUGUGGGUUGCGGUAUCGAGAAGGUAAAUUACUGG			111 nM	126 nM
GCGUCAGAAUUAAUUGUGACAUACAGAAGGCAAAAGUUAUGUUCAGACAUGAGGAUCACCCAUGUUGAGGAUAUGUAGAGAAUC	8.27 nM	7.1 nM		
GAAGUUUCCUGAGGAUAUACAUGAGGAUCACCCAUGUAAUGCUUGACUUCAGUAGAAGGCGGGAAACGAAAUUUCGGUGAUCAG	353 nM	140 nM		
AACUGUACAGGAUAUACAUGAGGAUCACCCAUGUGAGAAUUAAGUGGAGAACCACAAAGUAGAAGGGUACAGGA	44.8 nM	286 nM		
AAGAAACAUGAGGAUCACCCAUGUCAGGAUAUGCAAGACUGACGAAAGUCAGUCAAAAGCAGAAGGGACUAGAA	57.2 nM	76.6 nM		
UGUUGUAUUACAGGAUAUCUAGUAUGUUUAUUUAGAGAAGGGUAUUCACAUGAGGAUCACCCAUGUAUAUACGAGGAAGUUGUG			39.1 nM	42.5 nM
CAGUACUGAGGAUAUACAUGAGGAUCACCCAUGUGUUCGAUACUAGUGAGGUCGAUUAGUAGAAGGCAGUACUG	21.3 nM	248 nM		
GUGACGAAUGUAGGAUAUGCUGAGGAAUACUCAGCAGAAGGACAUGAGGAUCACCCAUGUCAUCCUUAUAAUAAAUAUCGUCAC	13.4 nM	17.7 nM		
GGAUGACAAAGUCAUCCUAUUCGAACAUGAGGAUCACCCAUGUAGGAUAUGCUUCUCAAAGAGAAGCAGAAGGACAUGUGCCUU	32 nM	182 nM		
AAGUCGUGAGGAUAUACAUGGAUAUACAUUUAUGUAAAACUACAUGAGGAUCACCCAUGUAGAAGGCACGAAUA	50.7 nM	128 nM		
